Data as given in ChEMBL document CHEMBL2034925, “Isoprenylated flavonoid and adipogenesis-promoting constituents of Dodonaea viscosa” (2012).
The source made the active and inactive calls. The calls are words filed in the database; no cut-off is given here.

Key:
[1] = tested on: 3T3-L1; experiment: Adipogenic activity in mouse 3T3L1 cells assessed as increase in triglyceride level at 3 uM after 8 days relative to control; format: functional
How it was run: (§1)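 3T3L1 fibroblasts grown in DMEM/10% newborn calf serum, 37 °C, 5% CO2. Two days post-confluence, differentiation induced with 2 μg/mL insulin, 1 μM dexamethasone, 125 μM IBMX in DMEM/10% FBS. Medium was then changed every two days to 10% FBS/DMEM plus 2 μg/mL insulin. Compounds added at induction and kept 8 days. Cells lysed by three freeze/thaw cycles; triglyceride measured by enzymatic kit.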

[2] = tested on: 3T3-L1; experiment: Adipogenic activity in mouse 3T3L1 cells assessed as upregulation of GLUT4 gene expression at 3 to 30 uM by RT-PCR analysis; format: functional, cell-based
How it was run: (§2)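 In differentiating 3T3L1 cells (insulin/dexamethasone/IBMX induction, compounds added at induction), total RNA extracted with TRIzol, reverse-transcribed, then quantitative PCR run with mouse primers for GLUT4 or aP2, with β-actin as reference gene.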

[3] = tested on: 3T3-L1; experiment: Adipogenic activity in mouse 3T3L1 cells assessed as upregulation of ap2 protein expression at 3 to 10 uM by […] analysis; format: functional, cell-based
How it was run: (§3)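 Differentiating 3T3L1 cells (insulin/dexamethasone/IBMX induction, compounds added at induction) harvested in RIPA buffer with protease inhibitors. Proteins resolved by SDS-PAGE and blotted onto PVDF. Blots probed with primary antibodies to GLUT4 or aP2 and β-actin, then HRP-conjugated secondary antibodies.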

[4] = tested on: 3T3-L1; experiment: Adipogenic activity in mouse 3T3L1 cells assessed as upregulation of ap2 gene expression at 3 to 30 uM by RT-PCR analysis; format: functional, cell-based; how it was run: as §2
[5] = tested on: 3T3-L1; experiment: Adipogenic activity in mouse 3T3L1 cells assessed as increase in triglyceride level at 10 uM after 8 days relative to control; format: functional; how it was run: as §1
[6] = tested on: 3T3-L1; experiment: Adipogenic activity in mouse 3T3L1 cells assessed as intracellular lipid droplet accumulation at 10 to 30 uM after 8 days by oil red O staining; format: functional, cell-based
How it was run: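 3T3L1 fibroblasts, differentiation induced 2 days post-confluence with insulin (2 μg/mL), dexamethasone (1 μM), IBMX (125 μM) in 10% FBS/DMEM, then insulin-supplemented 10% FBS/DMEM changed every 2 days. Compounds present from induction. After 8 days of differentiation, cells stained with Oil Red O and photographed.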

[7] = tested on: 3T3-L1; experiment: Adipogenic activity in mouse 3T3L1 cells assessed as upregulation of GLUT4 protein expression at 3 to 10 uM by […] analysis; format: functional, cell-based; how it was run: as §3
[8] = tested on: 3T3-L1; experiment: Adipogenic activity in mouse 3T3L1 cells assessed as increase in triglyceride level after 8 days relative to control; format: functional, cell-based; how it was run: as §1
[9] = tested on: 3T3-L1; experiment: Adipogenic activity in mouse 3T3L1 cells assessed as upregulation of ap2 protein expression at 3 to 30 uM by […] analysis; format: functional, cell-based
[10] = tested on: 3T3-L1; experiment: Adipogenic activity in mouse 3T3L1 cells assessed as increase in triglyceride level at 30 uM after 8 days relative to control; format: functional; how it was run: as §1
[11] = tested on: 3T3-L1; experiment: Adipogenic activity in mouse 3T3L1 cells assessed as upregulation of GLUT4 protein expression at 3 to 30 uM by […] analysis; format: functional, cell-based; how it was run: as §3
[12] = tested on: 3T3-L1; experiment: Adipogenic activity in mouse 3T3L1 cells assessed as increase in triglyceride level at 1 uM after 8 days relative to control; format: functional; how it was run: as §1

COc1c(-c2cc(CC=C(C)C)c(O)c(CC=C(C)C)c2)oc2cc(O)cc(O)c2c1=O
Activity [1]: 169.9%

COc1c(O)cc2oc(-c3cc(CC=C(C)C)c(O)c(CC=C(C)C)c3)c(OC)c(=O)c2c1O
Activity [1]: 256.2%

COc1c(O)cc2oc(-c3cc(CC=C(C)C)c(O)c(CCC(C)CO)c3)c(OC)c(=O)c2c1O (stereo not drawn)
Activity [2]: Active
Activity [3]: Active
Activity [4]: Active
Activity [5]: 289.8%
Activity [6]: Active
Activity [7]: Active
Activity [1]: 233%

COc1c(-c2ccc(O)cc2)oc2cc(O)cc(O)c2c1=O
Activity [8]: inactive

COc1c(O)cc2oc(-c3ccc(O)cc3)c(OC)c(=O)c2c1O
Activity [8]: inactive

COc1cc(O)c2c(c1)O[C@H](c1cc(O)cc(O)c1)CC2=O [BLUMEATIN]
Activity [2]: Active
Activity [4]: Active
Activity [5]: 161.3%
Activity [9]: Active
Activity [10]: 219.2%
Activity [6]: Active
Activity [1]: 121.2%
Activity [11]: Active

C=C(C)C(O)Cc1cc(-c2oc3cc(O)c(OC)c(O)c3c(=O)c2OC)cc(CCC(C)CO)c1O (stereo not drawn) [DODOVISCIN A]
Activity [2]: Active
Activity [3]: Active
Activity [4]: Active
Activity [5]: 248.3%
Activity [6]: Active
Activity [7]: Active
Activity [1]: 138.5%

C=C(C)C(O)Cc1cc(-c2oc3cc(O)c(OC)c(O)c3c(=O)c2OC)cc(CC=C(C)C)c1O (stereo not drawn) [DODOVISCIN B]
Activity [1]: 328.1%

COc1c(O)cc2oc(-c3cc(CC=C(C)C)c(O)c(C[C@H](O)C(C)(C)O)c3)c(OC)c(=O)c2c1O [DODOVISCIN D]
Activity [5]: 117.8%
Activity [10]: 198.2%
Activity [1]: 103.2%

COc1c(-c2cc(CC=C(C)C)c(O)c(C/C=C(\C)CO)c2)oc2cc(O)cc(O)c2c1=O [DODOVISCIN E]
Activity [1]: 280.2%

COc1c(O)cc2oc(-c3cc(CC=C(C)C)c(O)c(C/C=C(\C)CO)c3)c(OC)c(=O)c2c1O [DODOVISCIN G]
Activity [1]: 355.7%

COc1c(-c2cc(CC=C(C)C)c(O)c(CCC(C)CO)c2)oc2cc(O)cc(O)c2c1=O (stereo not drawn) [DODOVISCIN H]
Activity [1]: 263.1%

COc1c(-c2ccc(O)c(CCC(C)CO)c2)oc2cc(O)cc(O)c2c1=O (stereo not drawn) [DODOVISCIN I]
Activity [1]: 189.6%

CN(CCOc1ccc(CC2SC(=O)NC2=O)cc1)c1ccccn1 (stereo not drawn) [ROSIGLITAZONE]
Activity [12]: 335.6%

COc1cc(O)c2c(c1)O[C@H](c1ccc(O)cc1)CC2=O [SAKURANETIN]
Activity [5]: 419.9%
Activity [10]: 459.4%
Activity [1]: 278.8%
